Reference: ChEMBL document CHEMBL5230167, “Discovery of N-sulfonylated aminosalicylic acids as dual MCL-1/BCL-xL inhibitors” (RSC Med Chem, 2023)

Columns and labels:
Bcl-2-like protein 1 = Bcl-2-like protein 1 (Homo sapiens, UniProt Q07817); experiment: Binding affinity to BCL-xL (unknown origin) assessed as inhibition constant
Homo sapiens [1] = species: Homo sapiens; experiment: Selectivity index, ratio of Ki for inhibition of FITC-labelled BAK BH3 peptide to MCL-1 (172 to 327 residues) (unknown origin) assessed as inhibition constant to Ki for binding affinity to BCL-xL (unknown origin) assessed as inhibition constant
Homo sapiens [2] = species: Homo sapiens; experiment: Selectivity index, ratio of Ki for inhibition of FITC-labelled BAK BH3 peptide to 6His-MBP tagged recombinant human MCL-1 (172 to 327 residues) expressed in Escherichia coli assessed as inhibition constant to Ki for binding affinity to BCL-xL (unknown origin) assessed as inhibition constant
[3] = molecular target: T1, Induced myeloid leukemia cell differentiation protein Mcl-1 (Homo sapiens, UniProt Q07820); experiment: Binding affinity to MCL-1 (unknown origin) assessed as inhibition constant
T1 sequence (Q07820 whole entry, the tested form may be a part): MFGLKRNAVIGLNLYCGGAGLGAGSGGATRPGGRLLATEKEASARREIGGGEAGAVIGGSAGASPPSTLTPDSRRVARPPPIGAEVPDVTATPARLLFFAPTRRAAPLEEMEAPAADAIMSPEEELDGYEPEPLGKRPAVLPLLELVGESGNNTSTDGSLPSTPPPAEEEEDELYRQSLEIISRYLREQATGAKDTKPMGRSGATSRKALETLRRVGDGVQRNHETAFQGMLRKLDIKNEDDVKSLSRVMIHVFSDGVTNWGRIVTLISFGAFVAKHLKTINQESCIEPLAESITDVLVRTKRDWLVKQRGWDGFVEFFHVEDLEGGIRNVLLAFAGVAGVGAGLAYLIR

[4] = molecular target: T1, Induced myeloid leukemia cell differentiation protein Mcl-1; experiment: Inhibition of FITC-labelled BAK BH3 peptide to 6His-MBP tagged recombinant human MCL-1 (172 to 327 residues) expressed in Escherichia coli assessed as inhibition constant by fluorescence polarization competition assay
Outline: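 Fluorescence polarization competition: compounds titrated into a mixture of MCL-1 (residues 172–327) and FITC-labelled BAK BH3 peptide. Displacement of the peptide was followed by the change in polarization, and Ki was derived from the competition titration.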

Sequence of Bcl-2-like protein 1 (Q07817 whole entry, the tested form may be a part): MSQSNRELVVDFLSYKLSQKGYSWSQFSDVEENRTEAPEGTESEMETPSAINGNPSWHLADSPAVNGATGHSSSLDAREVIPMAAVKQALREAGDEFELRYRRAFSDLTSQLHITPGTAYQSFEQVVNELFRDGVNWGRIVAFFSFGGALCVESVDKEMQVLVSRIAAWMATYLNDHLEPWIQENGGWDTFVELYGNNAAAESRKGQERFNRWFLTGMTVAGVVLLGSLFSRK

| Ki (Bcl-2-like protein 1) | Ratio Ki (Homo sapiens [2]) | SMILES | further results |
| --- | --- | --- | --- |
| 3560 nM | – | Cc1cc(Oc2ccc(S(=O)(=O)N3CCCc4cc(C(=O)O)ccc43)cc2)cc(C)c1Cl | Ki [3]: 2730 nM |
| 1630 nM | 2.09 | Cc1cc(Oc2ccc(S(=O)(=O)N(CC(C)C)c3ccc(C(=O)O)c(O)c3)cc2)cc(C)c1Cl | Ki [4]: 778 nM |
| – | 3.12 | CC(C)CN(c1ccc(C(=O)O)c(O)c1)S(=O)(=O)c1ccc(Oc2ccccc2)cc1 | – |
| – | 2.63 | CC(C)CN(c1ccc(C(=O)O)c(O)c1)S(=O)(=O)c1ccc(-c2ccccc2)cc1 | – |
| 1910 nM | 1.08 | Cc1cc(Oc2ccc(S(=O)(=O)N(c3ccc(C(=O)O)c(O)c3)C3CCCC3)cc2)cc(C)c1Cl | Ki [4]: 1760 nM |
| – | 4.96 | Cc1cc(Oc2ccc(S(=O)(=O)N(CC(C)C)c3ccc(O)c(C(=O)O)c3)cc2)cc(C)c1Cl | – |

Continued, molecule first:

| SMILES | Ki (Bcl-2-like protein 1) | Ratio Ki (Homo sapiens [2]) | further results |
| --- | --- | --- | --- |
| Cc1cc(Oc2ccc(S(=O)(=O)N3CC(C(=O)O)Cc4ccccc43)cc2)cc(C)c1Cl (racemic) | 5010 nM | – | Ratio Ki (Homo sapiens [1]): 42 |
| CC(C)CN(c1ccc(O)c(C(=O)O)c1)S(=O)(=O)c1ccc(-c2ccccc2)cc1 | – | 1.59 | – |
| CC(C)CN(c1ccc(O)c(C(=O)O)c1)S(=O)(=O)c1ccccc1 | 49300 nM | 1.06 | – |
| CC(C)CN(c1ccc(O)c(C(=O)O)c1)S(=O)(=O)c1ccc2ccccc2c1 | – | 5.94 | – |
| CC(C)CN(c1ccc(C(=O)O)c(O)c1)S(=O)(=O)c1ccc2ccccc2c1 | – | 3.12 | – |
| Cc1cc(Oc2ccc(S(=O)(=O)N(Cc3ccccc3)c3ccc(C(=O)O)c(O)c3)cc2)cc(C)c1Cl | – | 2.65 | – |
| CC(C)CN(c1ccc(C(=O)O)c(O)c1)S(=O)(=O)c1ccccc1 | – | 0.8 | – |
